ChEMBL document CHEMBL1144979, “Combinatorial modification of natural products: synthesis and in vitro analysis of derivatives of thiazole peptide antibiotic GE2270 A: A-ring modifications” (Bioorg Med Chem Lett, 2003)
In brackets after ≈: the same amount, converted by molar mass.

Legend:
[1] = system: Enterococcus faecium; test: In vitro antibacterial activity against Vancomycin-susceptible Enterococcus faecium BM4147.1; type: functional
Procedure, shortened: (§1)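 MICs by NCCLS broth dilution guidelines, modified by adding 0.02% bovine serum albumin to the growth medium; purified, resynthesized compounds tested against the expanded bacterial panel.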

[2] = system: Staphylococcus aureus; test: In vitro antibacterial activity against methicillin sensitive Staphylococcus aureus ATCC 25923; type: functional; procedure, shortened: as §1
[3] = system: Escherichia coli; test: In vitro antibacterial activity against Escherichia coli (A G100B); type: functional; procedure, shortened: as §1
[4] = system: Staphylococcus epidermidis; test: In vitro antibacterial activity against Staphylococcus epidermidis (ATCC 12228); type: functional; procedure, shortened: as §1
[5] = system: Streptococcus pneumoniae; test: In vitro antibacterial activity against Streptococcus pneumoniae (ATTC49619); type: functional; procedure, shortened: as §1
[6] = system: Haemophilus influenzae; test: In vitro antibacterial activity against Haemophilus influenzae (acr, LS-2); type: functional; procedure, shortened: as §1
[7] = system: Enterococcus faecalis; test: In vitro antibacterial activity against Vancomycin-resistant Enterococcus faecalis ATCC 51299; type: functional
[8] = system: Streptococcus pyogenes; test: In vitro antibacterial activity against Streptococcus pyogenes (ATTC19615); type: functional; procedure, shortened: as §1
[9] = system: Haemophilus influenzae; test: In vitro antibacterial activity against Haemophilus influenzae (ATTC31517); type: functional; procedure, shortened: as §1
[10] = system: Staphylococcus aureus; test: In vitro antibacterial activity against methicillin resistant Staphylococcus aureus (MRSA) ATCC 33591; type: functional
[11] = Inhibitory activity against elongation factor Tu (EF-Tu); type: functional, Bacteria
[12] = system: Enterococcus faecalis; test: In vitro antibacterial activity against Vancomycin-resistant Enterococcus faecalis (ATTC51299)

Row | SMILES | MIC [1] | MIC [2] | MIC [3] | MIC [4] | MIC [5] | MIC [6] | MIC [7] | MIC [8] | MIC [9] | MIC [10] | IC50 [11] | MIC [12]
1 | CNC(=O)C[C@@H]1NC(=O)c2csc(n2)-c2ccc(-c3nc(COC(=O)N[C@@H](C)C(=O)O)cs3)nc2-c2csc(n2)-c2csc(n2)C(C(O)c2ccccc2)NC(=O)CNC(=O)c2nc(sc2COC)[C@H](C(C)C)NC(=O)c2nc1sc2C (stereo partly specified) | 0.25 µg/mL (≈ 0.204 µM) | 1 µg/mL (≈ 0.815 µM) | > 16 µg/mL | 2 µg/mL (≈ 1.63 µM) | 4 µg/mL (≈ 3.26 µM) | 1 µg/mL (≈ 0.815 µM) | 0.5 µg/mL (≈ 0.408 µM) | 8 µg/mL (≈ 6.52 µM) | 16 µg/mL (≈ 13 µM) | 0.5 µg/mL (≈ 0.408 µM) | – | –
2 | CNC(=O)C[C@@H]1NC(=O)c2csc(n2)-c2ccc(-c3nc(C(=O)N(C)CCCC(=O)O)cs3)nc2-c2csc(n2)-c2csc(n2)C(C(O)c2ccccc2)NC(=O)CNC(=O)c2nc(sc2COC)[C@H](C(C)C)NC(=O)c2nc1sc2C (stereo partly specified) | 0.125 µg/mL (≈ 0.102 µM) | 0.5 µg/mL (≈ 0.408 µM) | > 16 µg/mL | 1 µg/mL (≈ 0.817 µM) | 2 µg/mL (≈ 1.63 µM) | 1 µg/mL (≈ 0.817 µM) | 0.25 µg/mL (≈ 0.204 µM) | 4 µg/mL (≈ 3.27 µM) | 2 µg/mL (≈ 1.63 µM) | 0.25 µg/mL (≈ 0.204 µM) | – | –
3 | CNC(=O)C[C@@H]1NC(=O)c2csc(n2)-c2ccc(-c3nc(COC(=O)N(C)CCCC(=O)O)cs3)nc2-c2csc(n2)-c2csc(n2)C(C(O)c2ccccc2)NC(=O)CNC(=O)c2nc(sc2COC)[C@H](C(C)C)NC(=O)c2nc1sc2C (stereo partly specified) | 0.5 µg/mL (≈ 0.399 µM) | 0.5 µg/mL (≈ 0.399 µM) | > 16 µg/mL | 0.5 µg/mL (≈ 0.399 µM) | > 16 µg/mL | 2 µg/mL (≈ 1.59 µM) | 0.5 µg/mL (≈ 0.399 µM) | > 16 µg/mL | 8 µg/mL (≈ 6.38 µM) | 0.25 µg/mL (≈ 0.199 µM) | – | –
4 | CNC(=O)C[C@@H]1NC(=O)c2csc(n2)-c2ccc(-c3nc(C(=O)NCC(O)CC(=O)O)cs3)nc2-c2csc(n2)-c2csc(n2)C(C(O)c2ccccc2)NC(=O)CNC(=O)c2nc(sc2COC)[C@H](C(C)C)NC(=O)c2nc1sc2C (stereo partly specified) | 0.25 µg/mL (≈ 0.204 µM) | 1 µg/mL (≈ 0.815 µM) | > 16 µg/mL | 2 µg/mL (≈ 1.63 µM) | 2 µg/mL (≈ 1.63 µM) | 2 µg/mL (≈ 1.63 µM) | 0.25 µg/mL (≈ 0.204 µM) | 1 µg/mL (≈ 0.815 µM) | > 16 µg/mL | 0.25 µg/mL (≈ 0.204 µM) | – | –
5 | CNC(=O)C[C@@H]1NC(=O)c2csc(n2)-c2ccc(-c3nc(COC(=O)NCCCCC(=O)O)cs3)nc2-c2csc(n2)-c2csc(n2)C(C(O)c2ccccc2)NC(=O)CNC(=O)c2nc(sc2COC)[C@H](C(C)C)NC(=O)c2nc1sc2C (stereo partly specified) | 0.125 µg/mL (≈ 0.0996 µM) | 0.5 µg/mL (≈ 0.399 µM) | > 16 µg/mL | 0.5 µg/mL (≈ 0.399 µM) | 2 µg/mL (≈ 1.59 µM) | 2 µg/mL (≈ 1.59 µM) | 0.5 µg/mL (≈ 0.399 µM) | 4 µg/mL (≈ 3.19 µM) | 8 µg/mL (≈ 6.38 µM) | 0.25 µg/mL (≈ 0.199 µM) | – | –
6 | CNC(=O)C[C@@H]1NC(=O)c2csc(n2)-c2ccc(-c3nc(COC(=O)N[C@H](C)C(=O)O)cs3)nc2-c2csc(n2)-c2csc(n2)C(C(O)c2ccccc2)NC(=O)CNC(=O)c2nc(sc2COC)[C@H](C(C)C)NC(=O)c2nc1sc2C (stereo partly specified) | 0.25 µg/mL (≈ 0.204 µM) | 0.5 µg/mL (≈ 0.408 µM) | > 16 µg/mL | 2 µg/mL (≈ 1.63 µM) | 2 µg/mL (≈ 1.63 µM) | 1 µg/mL (≈ 0.815 µM) | 1 µg/mL (≈ 0.815 µM) | 2 µg/mL (≈ 1.63 µM) | 16 µg/mL (≈ 13 µM) | 0.5 µg/mL (≈ 0.408 µM) | – | –
7 | CNC(=O)C[C@@H]1NC(=O)c2csc(n2)-c2ccc(-c3nc(COC(=O)NCC(O)CC(=O)O)cs3)nc2-c2csc(n2)-c2csc(n2)C(C(O)c2ccccc2)NC(=O)CNC(=O)c2nc(sc2COC)[C@H](C(C)C)NC(=O)c2nc1sc2C (stereo partly specified) | 0.5 µg/mL (≈ 0.398 µM) | 1 µg/mL (≈ 0.796 µM) | > 16 µg/mL | 2 µg/mL (≈ 1.59 µM) | 4 µg/mL (≈ 3.18 µM) | 2 µg/mL (≈ 1.59 µM) | 1 µg/mL (≈ 0.796 µM) | 8 µg/mL (≈ 6.37 µM) | > 16 µg/mL | 0.5 µg/mL (≈ 0.398 µM) | – | –
8 | CNC(=O)C[C@@H]1NC(=O)c2csc(n2)-c2ccc(-c3nc(C4=N[C@H](C(=O)N5CCC[C@H]5C(N)=O)CO4)cs3)nc2-c2csc(n2)-c2csc(n2)C(C(O)c2ccccc2)NC(=O)CNC(=O)c2nc(sc2COC)[C@H](C(C)C)NC(=O)c2nc1sc2C (stereo partly specified) | 0.015 µg/mL (≈ 0.0116 µM) | 0.03 µg/mL (≈ 0.0232 µM) | > 16 µg/mL | 0.03 µg/mL (≈ 0.0232 µM) | 0.06 µg/mL (≈ 0.0465 µM) | > 16 µg/mL | – | 0.125 µg/mL (≈ 0.0969 µM) | > 16 µg/mL | 0.03 µg/mL (≈ 0.0232 µM) | 5 nM | 0.015 µg/mL (≈ 0.0116 µM)
